Results on one compound are retold here after ChEMBL document CHEMBL3272112, “Cycloalkanones. 8. Hypocholesterolemic activity of long-chain ketones related to pentadecanone” (J Med Chem, 1976).

What all share (type): functional
For experiment [1], the species on record is Rattus norvegicus. As to the kind of experiment: Disruption of rat liver cell membrane assessed as unlysed cells at 10 mg per gram of tissue measured at 30 mins (reference value: 93 +/- 7%). In short, it runs like this: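 Rat liver 10% homogenate in 0.25 M sucrose + 0.001 M EDTA, pH 7.2, incubated at 37°C with Hanke's buffer pH 7.2 and drug suspended in 1% CMC (dose as mg drug per g wet liver); turbidity read as absorbance at 660 nm over 0–4 hr, falling absorbance taken as lysis; expressed as % unlysed cells; vehicle 1% CMC control.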

Experiment [2] has as its system Rattus norvegicus. As to the kind of experiment: Hypocholesterolemic activity in Sprague-Dawley rat assessed as serum cholesterol level at 1 mg/kg/day, po administered via intubation measured on day 16 by Liebermann-Burchard method relative to control. Put shortly: (§1)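 Male Sprague-Dawley rats given compound homogenized in 1% CMC once daily at 11:00 a.m. by oral intubation needle (0.2 cc), doses calculated on weekly body weights; tail-vein blood drawn 24 h after last dose; nonhemolyzed serum (30 μ) assayed by modified Liebermann-Burchard method; N = 8; % of control, mean ± SD; Student's t test.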

Experiment [3] concerns Rattus norvegicus. As to the kind of experiment: Hypocholesterolemic activity in Sprague-Dawley rat assessed as serum cholesterol level at 10 mg/kg/day, po administered via intubation measured on day 4 by Liebermann-Burchard method relative to control. Put shortly: as §1
Experiment [4] deals with Rattus norvegicus. As to the kind of experiment: Hypocholesterolemic activity in Sprague-Dawley rat assessed as serum cholesterol level at 1 mg/kg/day, po administered via intubation measured on day 4 by Liebermann-Burchard method relative to control. In short, it runs like this:
as §1

Regarding `CCCCCCCCCCCCCCC(C)=O`, the Activity came out at 95% in the experiment listed under Rattus norvegicus [1], 71% with Rattus norvegicus [2], 79% with Rattus norvegicus [3] and 82% in the experiment with Rattus norvegicus [4].
